# Bioassay records deposited in PubChem BioAssay by several laboratories.
# Dynein cargo inh: inhibitors of GR-EGFP nuclear translocation, primary screen, dynein cargo transport inhibitor project, imaging, high-content, 3617.4 mouse cells. test concentration mostly 20 µM; stimulated with dexamethasone, 1 µM; stronger effect = lower value. z-score, hits read low. actives 0.47% (n = 220,000). AID 1381, 2008;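 active = plate z-score of nuclear minus cytoplasmic receptor signal below a set negative limit, without overly bright fluorescence or cell loss, cut at about -3.5 in these data, passing the limit was not always enough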;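 note: z-score of nuclear minus cytoplasmic ring GR-EGFP intensity difference per well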
#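 Buffer or medium: tet-free, stripped-serum medium; Also added: dexamethasone, 1.0 µM final; Technique: high-content fluorescence imaging after fixation; Times: 48 h induction, 1 h compound, 30 min dex at 37 °C; Read-out: per-cell GR-EGFP intensity, nucleus versus surrounding cytoplasmic ring, well-averaged.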
# T cruzi inh: inhibitors of intracellular T. cruzi growth, primary screen, luminescence, NIH3T3 host cells; T. cruzi beta-gal in NIH3T3, 90 h; inhibition, % (test concentration not listed); actives 1.4% (n = 300,000);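 active = mean inhibition across valid replicates above about 55%, limit read from the data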;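 note: signal also drops with host cell toxicity which is not excluded here; 0% = plate median of DMSO wells and 100% = zero luminescence signal; higher percent means less beta-gal luminescence so fewer parasites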
#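 Assay system: NIH/3T3 host cells with β-galactosidase reporter T. cruzi; input: 5,000 host fibroblasts per well; compound: single 50 nL compound addition per well in DMSO; timing: ≥90 h infection period, 3 h prior cell attachment; measured by: GalScreen β-gal luminescence, detergent lysis, 60 min; evaluation: percent inhibition of parasite-derived β-gal signal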
# UPR CHOP act: activators of apoptotic CHOP UPR arm, primary screen, cell-based, CHO-CHOP luciferase reporter, luminescence, uHTS. actives 0.34% (n = 330,000). AID 449763, 2010. activation, % at 10 µM. UPR activation; percent of tunicamycin response over DMSO baseline;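 active = at 10 µM dose, activation of 40% or more, normalized to positive control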;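 note: 100% = tunicamycin at 10 µg/mL and 0% = DMSO alone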
#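 Evaluation: % reporter activation, DMSO baseline versus tunicamycin full activation; System: CHO-CHOP luciferase reporter cell line; Input: 500 cells/well; Incubation: 6 h compound treatment, 37 °C; Measured by: Steady-Glo luciferase luminescence; Dosing: one dose, 10 µM in 0.5% DMSO; Buffer or medium: F12 medium, 10% FBS; Benchmarks: positive tunicamycin 10 µg/mL, negative DMSO alone.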
# CHOP inh: inhibitors of CHOP promoter induction, primary screen, cell-based, unfolded protein response, luciferase reporter. CHO-K1 CHOP-promoter luciferase, tunicamycin-induced, 15-18 h. inhibition, % at 10 µM. actives 3.8% (n = 220,000);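 active = compounds that reduced the stress-induced luciferase reporter signal by more than about 70% of percent inhibition, limit read from the data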;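 note: 0% = tunicamycin plus vehicle and 100% = wells without tunicamycin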
# L major viab: Leishmania major promastigote growth inhibition, primary screen; Leishmania major promastigotes, resazurin fluorescence viability; inhibition, % at 10 µM; actives 9% (n = 200,000); in the data active = inhibition above about 50%;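 note: promastigotes grown with compound for 44 hours at 28 °C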
# XBP1 UPR activ: activators of adaptive XBP1 UPR arm, primary screen, cell-based, CHO-XBP1 luciferase reporter, luminescence, uHTS; actives 0.33% (n = 330,000); AID 463104, 2010; activation, % at 20 µM; IRE1-XBP1 UPR activation; percent of tunicamycin response, DMSO as zero;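 active = versus positive control, 20 µM dose yields 30% or more activation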;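 note: 100% = tunicamycin at 10 µg/mL and 0% = DMSO only wells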
#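 assay system = CHO-XBP1 luciferase reporter cells | amount = 1000 cells/well | buffer or medium = F12 plus 10% FBS | compound dosing = single point, 20 µM final compound, 1% DMSO | incubation = 16-18 h cell attachment at 37 °C, then 6 h compound exposure | detection = Steady-Glo luminescence read | controls = tunicamycin 10 µg/mL and vehicle-only wells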
# Numbers without * were called inactive; . = no result shown. This excerpt belongs to a sample that is enriched for hits.
SMILES,Dynein cargo inh,T cruzi inh,UPR CHOP act,CHOP inh,L major viab,XBP1 UPR activ
COc1ccc(C2=Nn3c(nnc3C3CCCCC3)SC2)cc1OC,0.00384,7.2,0.2,8.1,50.4*,11.1
O=C1/C(=C/c2cccs2)N=C(c2cccs2)N1Nc1ccccc1,-0.424,22.3,0.4,93.9*,0.0,0.3
Cc1cccc(C(=O)OCC(=O)N(CC(C)C)c2c(N)n(Cc3ccccc3)c(=O)[nH]c2=O)c1O,.,-14.1,0.8,.,.,1.2
CC(C)(C)C(=O)NC(=S)NCc1ccccc1,0.644,-5.6,-2.4,8.4,4.4,-1.2
Cc1c(Cl)cnc(NC(=O)COC(=O)c2ccc3ncsc3c2)c1Cl,0.434,-6.3,-8.1,37.0,61.7*,-4.9
CCOC(=O)c1nnn(CC(=O)N2N=C(c3cccc4ccccc34)CC2c2ccccc2)c1C(=O)OCC (stereo unspecified),-0.279,12.4,2.1,1.4,51.5*,-0.1
Nc1ccc(C(=O)C(=O)c2ccccc2)cc1,.,-7.9,1.2,.,.,-1.4
O=C(c1ccc(CS(=O)c2ccc(F)cc2)o1)N1CCN(C2CCCCC2)CC1 (stereo unspecified),.,27.6,1.8,.,.,-2.0
Cc1ccc(C(=O)Nc2nc(C)c(C(=O)Nc3ccc4c(c3)CCC4)s2)cc1,-0.00681,-26.6,2.9,-34.5,-4.4,5.4
O=S(=O)(NCC(c1cccnc1)N1CCN(c2ccc(F)cc2)CC1)c1cccs1 (stereo unspecified),1.21,41.3,3.0,10.1,87.4*,-2.4
O=C(Nc1ccc(N2CCOCC2)cc1)c1cnccn1,.,-0.7,-8.1,.,.,-12.1
COc1ccc(OC)c(C2NC(=O)c3sc(=S)n(-c4ccccc4)c3N2)c1 (stereo unspecified),-1.26,-1.5,-1.3,90.3*,1.2,20.3
Cc1ccsc1/C=C(\C(=O)c1ccc(OC(C)C)cc1)c1nc2ccccc2o1,-0.723,67.9*,-3.3,29.5,100.1*,-2.3
COc1cc(CN2CCN(CCc3ccccc3)C(CCO)C2)cc(OC)c1 (stereo unspecified),-0.894,14.9,0.2,25.2,63.9*,-4.6
Cc1c(C(=O)N(Cc2ccccc2)C2CCS(=O)(=O)C2)oc2ccccc12 (stereo unspecified),.,11.3,1.5,.,.,-0.7
CCCn1nnc(NC(=O)c2ccc(-c3cccc(Cl)c3)o2)n1,0.704,5.8,3.6,-7.8,76.8*,1.8
O=C(Nc1ccc(C(=O)N2CCCC2)cc1)c1ccccc1Br,.,-7.2,2.8,.,.,0.8
CN(C)CCCNS(=O)(=O)c1ccc(N2CCC(c3ccc(Cl)cc3)=N2)cc1,1.82,72.4*,8.3,.,100.5*,74.9*
COC(=O)c1cccc(NC(=O)CCNC(=O)c2ccco2)c1,.,-10.7,0.0,.,.,-1.9
Cc1cccc(NC(=O)c2ccc(NCCc3ccccc3)c([N+](=O)[O-])c2)c1,-1.53,-7.5,5.2,1.6,-3.4,1.7
COc1cc(OC)c(NS(=O)(=O)c2cc(C(=O)OC(C)C(=O)NC3CC3)c(Cl)cc2Cl)cc1Cl (stereo unspecified),0.39,6.4,-0.5,25.0,77.9*,-5.6
Cc1ccccc1NCCC(=O)Nc1ccc(Cl)cc1,.,2.1,3.7,.,.,4.2
CCOC(=O)N1CCN(C(=O)CSc2ccc(-c3cccc(OC)c3)nn2)CC1,1.63,.,-1.5,77.0*,48.2,-1.6
COC(=O)COc1cc(C)cc2oc(=O)c(CC(=O)OC)c(C)c12,0.849,-5.6,-0.5,-18.9,-3.3,-3.6
C=CCN(CC=C)c1cnn(-c2nc3ccccc3[nH]2)c(=O)c1Cl,0.0959,29.1,1.8,43.3,65.2*,-4.0
Cc1cc(C)c(-c2c(O)c3cccnc3n(C)c2=O)c(C)c1,.,-13.4,-1.0,.,.,-0.1
CCCCC(=O)OCc1nc(N)nc(Nc2ccccc2C)n1,1.5,6.0,2.7,1.8,62.7*,0.1
Cc1ccc(/C=C2\NC(=S)NC2=O)cc1[N+](=O)[O-],-0.699,-6.0,1.3,7.5,3.9,-0.2
